# Compound activity as filed in PubChem.
# The list is not random: actives were taken first. Their share in the collection is about 4.6%.
# OX1R antag-1: human HCRTR1 antagonism. hit rate 0.43% among 330,000. inhibition, % at 5 µM. CHO/OX1R cells, Fluo-8 calcium fluorescence, orexin A. AID 434989. O43613;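 active = inhibition above its plate's threshold, mean inhibition of all tested compounds on the plate plus 3 SD, cut at about 37% in these data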;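 also: 0% = orexin A challenge wells and 100% = SB-334867-A antagonist wells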
# TAAR1 ag: human TAAR1 agonism; Q96RJ0; CHO RD-HGA16 TAAR1, Fluo-8 calcium fluorescence; vehicle wells 0%, saturating PEA agonist 100%; activation, % at 3 µM; hit rate 0.99% among 360,000;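 active = activation above the mean activation of all test compounds in the run plus 3 SD, cut at about 38% in these data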
#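 Test system: RD-HGA16 (CHO) cells co-expressing Gα16 and hTAAR1; dosing: one-point dosing at 3 µM (nominal); timing: 17-24 h seeding, 75 min 37 °C dye, 30 min RT; signal: kinetic Fluo-8 calcium fluorescence; read-out basis: % activation relative to PEA EC100 response; controls: DMSO and PEA EC100; replicates: n 1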
# OX1R antag-2: OX1R (human) antagonism; O43613; OX1R-expressing cells, FRET antagonist read-out; inhibition, % at 6.6 µM; hit rate 1.8% among 330,000; in the data active = inhibition mostly above about 38%, no sharp cut-off; inactive = mostly below about 40%;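 also: 0% = agonist challenge alone and 100% = reference antagonist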
# CHO parental Ca: counter-screen: ATP calcium response change in parental CHO cells; hit rate 0.63% among 330,000; parental CHO-K1, ATP-induced calcium, Fluo-8 fluorescence; inhibition, % at 5.6 µM;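 active = inhibition above that plate's mean sample inhibition plus 3 SD, cut at about 26% in these data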;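 also: 0% = ATP-challenged DMSO wells and 100% = DMSO wells without ATP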
#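 Material: Parental CHO cells | Reagent: ATP | Compound dosing: Single nominal dose of 5.6 µM per compound | Detection: Intracellular calcium via Fluo-8 no-wash fluorescent dye | Read-out: % inhibition of ATP-induced calcium mobilization | Benchmarks: Low control ATP plus DMSO, high control DMSO only | Replicates: Singlicate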
# GPR7 antag: human neuropeptides B/W receptor 1 antagonism; P48145; GPR7-expressing cells, fluorescence antagonist assay; inhibition, % at 4.4 µM; hit rate 1.1% among 290,000; in the data active = inhibition above about 16%, passing the limit was not always enough;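 also: cells stimulated with the agonist NPW; 0% = agonist with vehicle and 100% = vehicle without agonist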
# Target sequence (P48145 whole entry, looked up): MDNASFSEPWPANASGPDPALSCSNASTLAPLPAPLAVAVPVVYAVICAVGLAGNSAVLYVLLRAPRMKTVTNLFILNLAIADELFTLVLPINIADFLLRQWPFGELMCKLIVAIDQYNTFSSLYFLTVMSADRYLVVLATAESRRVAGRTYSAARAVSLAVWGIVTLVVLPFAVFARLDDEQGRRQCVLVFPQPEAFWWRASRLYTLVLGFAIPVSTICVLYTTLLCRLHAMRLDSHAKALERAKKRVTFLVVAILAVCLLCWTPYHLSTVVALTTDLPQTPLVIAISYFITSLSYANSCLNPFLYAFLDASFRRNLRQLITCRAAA
# TAAR1 antag: antagonists of human TAAR1; AID 624466; CHO RD-HGA16 TAAR1, Fluo-8 calcium fluorescence, antagonist; Q96RJ0; hit rate 1.5% among 360,000; inhibition, % at 3 µM;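 active = inhibition above a per-plate cutoff, the mean inhibition of test compounds on that plate plus 3 SD, cut at about 49% in these data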;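 also: 0% = DMSO plus EC80 beta-PEA response and 100% = DMSO alone without agonist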
#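 Test system: CHO RD-HGA16 cells bearing hTAAR1 | Reagent: β-PEA, EC80 | Compound dosing: 3 µM, single point | Schedule: Dye loading 75 min at 37 °C, then 30 min room temperature | Signal: Calcium fluorescence with Fluo-8 | Evaluation: Percent inhibition of PEA-evoked calcium signal, max/basal emission ratio | Control set: DMSO-only wells and EC80 β-PEA-stimulated wells | Repeats: Singlicate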
# Numbers without * were called inactive; / = no result shown; ! = repeats disagree.
SMILES,OX1R antag-1,TAAR1 ag,OX1R antag-2,CHO parental Ca,GPR7 antag,TAAR1 antag
Cc1cc(N)n2nc(C)c(-c3ccccc3)c2n1,-9,3,63*,-12,3,3
CCN1C(=O)N(C)[C@@H](c2ccccc2)C(C(C)=O)=C1C,-14,1,29,-7,/,3
N/C(=N\OC(=O)c1cc([N+](=O)[O-])ccc1Cl)c1ccccn1,-7,10,46,-5,-16,-20
Cc1cc(C)cc(NC(=O)C2CCCCN2S(=O)(=O)c2ccccc2)c1 (centres undefined),/,-2,/,/,/,-8
O=C(COc1ccc(F)cc1Cl)Nc1cccc(S(=O)(=O)N2CCCC2)c1,47*,4,-1,30,/,14
CN1C(=O)C(CCC(=O)O)NC1=S (centres undefined),-24,-4,14,9,-2,-1
O=C(Nc1ccc(N2CCOCC2)c(F)c1)c1ccncc1,-6,0,22,-6,2,1
O=C(NC1=NCCS1)c1ccc([N+](=O)[O-])cc1Cl,-2,10,49*,-9,-4,2
O=C(CN1C(=O)c2cccc([N+](=O)[O-])c2C1=O)N1CCN(S(=O)(=O)c2ccccc2)CC1,24,6,34*,-19,/,-8
O=C(Nc1ccc(Cl)c(Cl)c1)Oc1ccc(NC(=O)c2ccco2)cc1,38,23,32,42*,3,35
O=c1c2c([N+](=O)[O-])cc([N+](=O)[O-])cc2sn1-c1ccc(Br)cc1,-11,/,19,-5,0,/
CCOC(=O)c1nc2c(=O)n(C)c(=O)n(C)c2n(C)c1=O,7,2,48*,-13,/,-23
CCOc1ccc(CCNC(=O)C2CC(=O)N(c3ccccc3OCC)C2)cc1OCC (centres undefined),-43,-1,14,-34,/,4
C/C(=N\Nc1nc2ccccc2s1)c1ccc(Br)s1,-7,4,36,-10,0,5
CC(C)(C)c1cc(C(=O)N/N=C/c2ccccn2)n[nH]1,-19,1,8,-10,-8,0
COc1ccc(NC(=O)CN(C)C(=O)c2cc(-c3ccncc3)nc3ccccc23)cc1,-14,19,11,-8,-18,52*
CC(C)Nc1nc(Nc2ccc(F)cc2)c2sccc2n1,/,1,/,/,/,-35
COc1cc(/C=C2\NC(=O)NC2=O)cc(Br)c1OC,0,7,-4,-8,3,1
CC(Sc1nnc(-c2ccccc2F)n1C)C(=O)NC1CCCCC1 (centres undefined),-3,2,1,-15,/,-5
COc1ccccc1CNc1ncnc2sccc12,-4,2,47*,41*,2,10
CCCCNC(=O)NNc1nc(Cl)cc(C)c1C#N,7,2,14,4,-14,3
Cc1ccc(Nc2nc(NCCO)c3ccccc3n2)cc1C,-23,39*,-4,-12,-7,-11
Fc1ccc(-c2ccc(Nc3cccc(F)c3)nn2)cc1,0,1,13,44*,-3,30
COc1ccccc1NS(=O)(=O)c1ccc2oc(SCC(C)=O)nc2c1,-9,6,14,3,-6,-3
CCOC(=O)C1CCN(C(=O)Nc2ccc(OC(F)(F)F)cc2)CC1,-19,0,3,-15,6,-28
SMILES,OX1R antag-1,TAAR1 ag,OX1R antag-2,CHO parental Ca,GPR7 antag,TAAR1 antag
COc1ccc(NC(=O)CSc2nnc3ccc(-c4cccnc4)nn23)cc1,-16,0,63*,-16,/,-10
CC1(C)C2CCC1(CS(=O)(=O)NCc1ccc(C(F)(F)F)cc1)C(=O)C2 (centres undefined),-28,6,-10,-19,-10,-8
CC1(C)NC(=O)N(CC(=O)OCC(=O)Nc2cc(S(=O)(=O)N3CCCCC3)ccc2Cl)C1=O,-14,-1,9,-19,-6,1
CC(C)(C)OC(=O)N1CCC[C@H]1c1nnc(SCC(=O)Nc2ccc(Br)cc2)o1,-18,17,3,-31,-5,38
Cc1cccc(NS(=O)(=O)c2ccc(NC(=O)CN(c3cc([N+](=O)[O-])ccc3C)S(C)(=O)=O)cc2)c1,15,2,14,20,66*,6
Cc1nc([N+](=O)[O-])c(SCC(O)CCl)n1Cc1ccc(Cl)cc1 (centres undefined),-22,7,19,-9,-9,-6
CC(C)(C)C(=O)COC(=O)c1ccc(N)c([N+](=O)[O-])c1,-1,5,19,-6,-10,0
COc1cc(NC(=O)c2cc3cccc(OC)c3o2)cc(C(=O)Nc2cccc(C(F)(F)F)c2)c1,24,21,12,42*,/,87*
CC(C)C(=O)Nc1ccc(C(=O)CSc2nnc(C3CC3)n2C2CC2)cc1,-12,-1,2,-6,/,-11
CCc1ccccc1N(C)S(=O)(=O)c1ccc2[nH]cc(C(=O)N3CCc4ccccc43)c(=O)c2c1,-14,9,3,-11,-6,57*
Cc1[nH]c2ccccc2c1/C=N/NC(=O)c1cc(C(C)(C)C)[nH]n1,-15,1,38*,-6,-3,5
COc1cc(NC(=O)C2CCN(S(=O)(=O)c3cccs3)CC2)cc(OC)c1,17,3,51*,-2,/,-3
O=c1oc(-c2ccc([N+](=O)[O-])cc2)nc2ccc(O)cc12,-11,4,75*,7,-2,17
CCc1ccc(-c2cc(C)no2)cc1S(=O)(=O)NCCN1CCC(C)CC1,-28,0,11,-34,-2,-22
O=C(/C=C/c1c(Cl)nc2ccccn12)Nc1ccc(F)cc1,-6,6,53*,-16,-2,0
CCCCCCCCCCCCOC(=O)C[N+](C)(C)C,-17,38*,5,-3,-12,49*
Nc1sc(Cc2ccccc2)cc1C(=O)NC1CCCCC1,/,4,/,/,/,-16
Cc1ccc2cccc(NC(=S)NC(=O)c3ccnn3C)c2n1,22,1,48*,-45,-3,-1
CCOC(=O)[C@]12CCCC=C1N(Cc1ccco1)C(=O)[C@H](CC(=O)N1CCSCC1)C2,/,0,/,/,/,10
O=C(NCc1ccc(F)cc1)C1CCCN(c2cnccn2)C1 (centres undefined),-13,2,12,-6,11,-29
